Tested on: Fibroblast
Assay: Multiplex assay against human fibroblast
Assay type: toxicity, cell-based
How it was run: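 Tubulin, mitochondrial-mass and membrane-permeability phenotypes are per cents of healthy-nucleus cells. Cells were gated by CellPathfinder machine learning into Hoechst high-intensity objects or normal cells, normal cells into healthy, pyknosed or fragmented nuclei, and pyknosed cells into mitotic or apoptotic. Before that, live cells stained at seeding with Hoechst33342, BioTracker Green Microtubule Cytoskeleton Dye, MitoTracker Red and Annexin V Alexa Fluor 680 were imaged on a CQ1 microscope at 37°C and 5% CO2 after compound addition.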

[1] = 12 h, 1 µM, compound concentration 1 uM, replicate 1
[2] = 12 h, 1 µM, compound concentration 1 uM, replicate 2
[3] = 12 h, 10 µM, compound concentration 10 uM, replicate 1
[4] = 12 h, 10 µM, compound concentration 10 uM, replicate 2
[5] = 24 h, 1 µM, compound concentration 1 uM, replicate 1
[6] = 24 h, 1 µM, compound concentration 1 uM, replicate 2
[7] = 24 h, 10 µM, compound concentration 10 uM, replicate 1
[8] = 24 h, 10 µM, compound concentration 10 uM, replicate 2
[9] = 48 h, 1 µM, compound concentration 1 uM, replicate 1
[10] = 48 h, 1 µM, compound concentration 1 uM, replicate 2
[11] = 48 h, 10 µM, compound concentration 10 uM, replicate 1
[12] = 48 h, 10 µM, compound concentration 10 uM, replicate 2

SMILES: C[C@@H]1C[C@H]2[C@@H]3CCC4=CC(=O)C=C[C@]4(C)[C@@]3(F)[C@@H](O)C[C@]2(C)[C@@]1(O)C(=O)CO [DEXAMETHASONE]
- Population Apoptotic (%) [1]: 62%
- Population Fragmented Nuclei (%) [1]: 18%
- Population Healthy Nuclei (%) [1]: 66%
- Population Hoechst High Intensity Objects (%) [1]: 7%
- Population Membrane Permeable-Phenotype (%) [1]: 0%
- Population Mitochondria Different-Phenotype (%) [1]: 2%
- Population Mitotic Cells (%) [1]: 37%
- Population Normal (%) [1]: 92%
- Population Pyknosed Nuclei (%) [1]: 15%
- Population Tubulin-Different-Phenotype (%) [1]: 26%
- Population Apoptotic (%) [2]: 38%
- Population Fragmented Nuclei (%) [2]: 30%
- Population Healthy Nuclei (%) [2]: 48%
- Population Hoechst High Intensity Objects (%) [2]: 3%
- Population Membrane Permeable-Phenotype (%) [2]: 9%
- Population Mitochondria Different-Phenotype (%) [2]: 4%
- Population Mitotic Cells (%) [2]: 61%
- Population Normal (%) [2]: 96%
- Population Pyknosed Nuclei (%) [2]: 20%
- Population Tubulin-Different-Phenotype (%) [2]: 52%
- Population Apoptotic (%) [3]: 35%
- Population Fragmented Nuclei (%) [3]: 20%
- Population Healthy Nuclei (%) [3]: 65%
- Population Hoechst High Intensity Objects (%) [3]: 2%
- Population Membrane Permeable-Phenotype (%) [3]: 1%
- Population Mitochondria Different-Phenotype (%) [3]: 5%
- Population Mitotic Cells (%) [3]: 65%
- Population Normal (%) [3]: 98%
- Population Pyknosed Nuclei (%) [3]: 13%
- Population Tubulin-Different-Phenotype (%) [3]: 22%
- Population Apoptotic (%) [4]: 30%
- Population Fragmented Nuclei (%) [4]: 24%
- Population Healthy Nuclei (%) [4]: 52%
- Population Hoechst High Intensity Objects (%) [4]: 6%
- Population Membrane Permeable-Phenotype (%) [4]: 4%
- Population Mitochondria Different-Phenotype (%) [4]: 2%
- Population Mitotic Cells (%) [4]: 69%
- Population Normal (%) [4]: 93%
- Population Pyknosed Nuclei (%) [4]: 23%
- Population Tubulin-Different-Phenotype (%) [4]: 53%
- Population Apoptotic (%) [5]: 48%
- Population Fragmented Nuclei (%) [5]: 14%
- Population Healthy Nuclei (%) [5]: 68%
- Population Hoechst High Intensity Objects (%) [5]: 5%
- Population Membrane Permeable-Phenotype (%) [5]: 1%
- Population Mitochondria Different-Phenotype (%) [5]: 3%
- Population Mitotic Cells (%) [5]: 52%
- Population Normal (%) [5]: 94%
- Population Pyknosed Nuclei (%) [5]: 17%
- Population Tubulin-Different-Phenotype (%) [5]: 26%
- Population Apoptotic (%) [6]: 31%
- Population Fragmented Nuclei (%) [6]: 29%
- Population Healthy Nuclei (%) [6]: 50%
- Population Hoechst High Intensity Objects (%) [6]: 6%
- Population Membrane Permeable-Phenotype (%) [6]: 4%
- Population Mitochondria Different-Phenotype (%) [6]: 1%
- Population Mitotic Cells (%) [6]: 68%
- Population Normal (%) [6]: 93%
- Population Pyknosed Nuclei (%) [6]: 19%
- Population Tubulin-Different-Phenotype (%) [6]: 53%
- Population Apoptotic (%) [7]: 42%
- Population Fragmented Nuclei (%) [7]: 15%
- Population Healthy Nuclei (%) [7]: 65%
- Population Hoechst High Intensity Objects (%) [7]: 3%
- Population Membrane Permeable-Phenotype (%) [7]: 1%
- Population Mitochondria Different-Phenotype (%) [7]: 6%
- Population Mitotic Cells (%) [7]: 57%
- Population Normal (%) [7]: 96%
- Population Pyknosed Nuclei (%) [7]: 18%
- Population Tubulin-Different-Phenotype (%) [7]: 22%
- Population Apoptotic (%) [8]: 30%
- Population Fragmented Nuclei (%) [8]: 30%
- Population Healthy Nuclei (%) [8]: 44%
- Population Hoechst High Intensity Objects (%) [8]: 6%
- Population Membrane Permeable-Phenotype (%) [8]: 10%
- Population Mitochondria Different-Phenotype (%) [8]: 2%
- Population Mitotic Cells (%) [8]: 69%
- Population Normal (%) [8]: 93%
- Population Pyknosed Nuclei (%) [8]: 24%
- Population Tubulin-Different-Phenotype (%) [8]: 45%
- Population Apoptotic (%) [9]: 46%
- Population Fragmented Nuclei (%) [9]: 22%
- Population Healthy Nuclei (%) [9]: 52%
- Population Hoechst High Intensity Objects (%) [9]: 6%
- Population Membrane Permeable-Phenotype (%) [9]: 2%
- Population Mitochondria Different-Phenotype (%) [9]: 4%
- Population Mitotic Cells (%) [9]: 53%
- Population Normal (%) [9]: 93%
- Population Pyknosed Nuclei (%) [9]: 24%
- Population Tubulin-Different-Phenotype (%) [9]: 34%
- Population Apoptotic (%) [10]: 37%
- Population Fragmented Nuclei (%) [10]: 38%
- Population Healthy Nuclei (%) [10]: 46%
- Population Hoechst High Intensity Objects (%) [10]: 4%
- Population Membrane Permeable-Phenotype (%) [10]: 4%
- Population Mitotic Cells (%) [10]: 62%
- Population Normal (%) [10]: 95%
- Population Pyknosed Nuclei (%) [10]: 14%
- Population Tubulin-Different-Phenotype (%) [10]: 53%
- Population Apoptotic (%) [11]: 50%
- Population Fragmented Nuclei (%) [11]: 22%
- Population Healthy Nuclei (%) [11]: 55%
- Population Hoechst High Intensity Objects (%) [11]: 4%
- Population Membrane Permeable-Phenotype (%) [11]: 0%
- Population Mitochondria Different-Phenotype (%) [11]: 7%
- Population Mitotic Cells (%) [11]: 50%
- Population Normal (%) [11]: 95%
- Population Pyknosed Nuclei (%) [11]: 22%
- Population Tubulin-Different-Phenotype (%) [11]: 19%
- Population Apoptotic (%) [12]: 37%
- Population Fragmented Nuclei (%) [12]: 36%
- Population Healthy Nuclei (%) [12]: 43%
- Population Hoechst High Intensity Objects (%) [12]: 7%
- Population Membrane Permeable-Phenotype (%) [12]: 10%
- Population Mitochondria Different-Phenotype (%) [12]: 0%
- Population Mitotic Cells (%) [12]: 62%
- Population Normal (%) [12]: 92%
- Population Pyknosed Nuclei (%) [12]: 20%
- Population Tubulin-Different-Phenotype (%) [12]: 39%

From ChEMBL document CHEMBL5058577, “EUbOPEN Chemogenomics Library 2 (Multiplex)” (2022)
